Test results taken from ChEMBL document CHEMBL4689842, “EUbOPEN Chemogenomics Library wave 1” (2021).

Test system: HEK-293T
Assay: Multiplex assay against HEK293T;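 on Population Tubulin-Different-Phenotype (%): share of the cells with healthy nuclei that show this phenotype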
Format: toxicity, cell-based
Settings: human
In short: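 Hoechst33342, BioTracker Green Microtubule Cytoskeleton Dye, MitoTracker Red and Annexin V Alexa Fluor 680 were added to live cells at seeding, and imaging on a CQ1 microscope at 37°C and 5% CO2 followed compound addition. Gating by CellPathfinder machine learning separated cells into Hoechst high-intensity objects or normal cells, then normal cells into healthy, pyknosed or fragmented nuclei, then pyknosed cells into mitotic or apoptotic. Per cents of healthy-nucleus cells are reported for the tubulin, mitochondrial-mass and membrane-permeability phenotypes.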

[1] = 12 h, 1 µM, compound concentration 1 uM, replicate 1
[2] = 12 h, 1 µM, compound concentration 1 uM, replicate 2
[3] = 12 h, 10 µM, compound concentration 10 uM, replicate 1
[4] = 12 h, 10 µM, compound concentration 10 uM, replicate 2
[5] = 24 h, 1 µM, compound concentration 1 uM, replicate 1
[6] = 24 h, 1 µM, compound concentration 1 uM, replicate 2
[7] = 24 h, 10 µM, compound concentration 10 uM, replicate 1
[8] = 24 h, 10 µM, compound concentration 10 uM, replicate 2
[9] = 48 h, 1 µM, compound concentration 1 uM, replicate 1
[10] = 48 h, 1 µM, compound concentration 1 uM, replicate 2
[11] = 48 h, 10 µM, compound concentration 10 uM, replicate 1
[12] = 48 h, 10 µM, compound concentration 10 uM, replicate 2

O=C(Nc1ccc(-n2nc(-c3cccnc3)cc2C(F)(F)F)cn1)c1ccc(-c2ccccc2)c(F)c1 [BI 2049]
Population Apoptotic (%) [1]: 46% | Population Fragmented Nuclei (%) [1]: 22% | Population Healthy Nuclei (%) [1]: 24% | Population Hoechst High Intensity Objects (%) [1]: 21% | Population Membrane Permeable-Phenotype (%) [1]: 0% | Population Mitochondria Different-Phenotype (%) [1]: 60% | Population Mitotic Cells (%) [1]: 53% | Population Normal (%) [1]: 78% | Population Pyknosed Nuclei (%) [1]: 53% | Population Tubulin-Different-Phenotype (%) [1]: 10% | Total Cell Count [1]: 147 | Population Apoptotic (%) [2]: 3% | Population Fragmented Nuclei (%) [2]: 11% | Population Healthy Nuclei (%) [2]: 37% | Population Hoechst High Intensity Objects (%) [2]: 2% | Population Membrane Permeable-Phenotype (%) [2]: 3% | Population Mitochondria Different-Phenotype (%) [2]: 8% | Population Mitotic Cells (%) [2]: 96% | Population Normal (%) [2]: 97% | Population Pyknosed Nuclei (%) [2]: 51% | Population Tubulin-Different-Phenotype (%) [2]: 1% | Total Cell Count [2]: 166 | Population Apoptotic (%) [3]: 63% | Population Fragmented Nuclei (%) [3]: 12% | Population Healthy Nuclei (%) [3]: 23% | Population Hoechst High Intensity Objects (%) [3]: 11% | Population Membrane Permeable-Phenotype (%) [3]: 3% | Population Mitochondria Different-Phenotype (%) [3]: 90% | Population Mitotic Cells (%) [3]: 36% | Population Normal (%) [3]: 88% | Population Pyknosed Nuclei (%) [3]: 64% | Population Tubulin-Different-Phenotype (%) [3]: 65% | Total Cell Count [3]: 254 | Population Apoptotic (%) [4]: 12% | Population Fragmented Nuclei (%) [4]: 5% | Population Healthy Nuclei (%) [4]: 47% | Population Hoechst High Intensity Objects (%) [4]: 3% | Population Membrane Permeable-Phenotype (%) [4]: 9% | Population Mitochondria Different-Phenotype (%) [4]: 15% | Population Mitotic Cells (%) [4]: 88% | Population Normal (%) [4]: 96% | Population Pyknosed Nuclei (%) [4]: 47% | Population Tubulin-Different-Phenotype (%) [4]: 13% | Total Cell Count [4]: 276 | Population Apoptotic (%) [5]: 65% | Population Fragmented Nuclei (%) [5]: 25% | Population Healthy Nuclei (%) [5]: 30% | Population Hoechst High Intensity Objects (%) [5]: 26% | Population Membrane Permeable-Phenotype (%) [5]: 6% | Population Mitochondria Different-Phenotype (%) [5]: 59% | Population Mitotic Cells (%) [5]: 34% | Population Normal (%) [5]: 73% | Population Pyknosed Nuclei (%) [5]: 43% | Population Tubulin-Different-Phenotype (%) [5]: 31% | Total Cell Count [5]: 143 | Population Apoptotic (%) [6]: 12% | Population Fragmented Nuclei (%) [6]: 7% | Population Healthy Nuclei (%) [6]: 73% | Population Hoechst High Intensity Objects (%) [6]: 4% | Population Membrane Permeable-Phenotype (%) [6]: 3% | Population Mitochondria Different-Phenotype (%) [6]: 6% | Population Mitotic Cells (%) [6]: 87% | Population Normal (%) [6]: 95% | Population Pyknosed Nuclei (%) [6]: 19% | Population Tubulin-Different-Phenotype (%) [6]: 4% | Total Cell Count [6]: 212 | Population Apoptotic (%) [7]: 60% | Population Fragmented Nuclei (%) [7]: 12% | Population Healthy Nuclei (%) [7]: 27% | Population Hoechst High Intensity Objects (%) [7]: 13% | Population Membrane Permeable-Phenotype (%) [7]: 3% | Population Mitochondria Different-Phenotype (%) [7]: 82% | Population Mitotic Cells (%) [7]: 39% | Population Normal (%) [7]: 86% | Population Pyknosed Nuclei (%) [7]: 60% | Population Tubulin-Different-Phenotype (%) [7]: 53% | Total Cell Count [7]: 266 | Population Apoptotic (%) [8]: 5% | Population Fragmented Nuclei (%) [8]: 6% | Population Healthy Nuclei (%) [8]: 64% | Population Hoechst High Intensity Objects (%) [8]: 2% | Population Membrane Permeable-Phenotype (%) [8]: 6% | Population Mitochondria Different-Phenotype (%) [8]: 14% | Population Mitotic Cells (%) [8]: 94% | Population Normal (%) [8]: 97% | Population Pyknosed Nuclei (%) [8]: 29% | Population Tubulin-Different-Phenotype (%) [8]: 23% | Total Cell Count [8]: 339 | Population Apoptotic (%) [9]: 54% | Population Fragmented Nuclei (%) [9]: 27% | Population Healthy Nuclei (%) [9]: 35% | Population Hoechst High Intensity Objects (%) [9]: 18% | Population Membrane Permeable-Phenotype (%) [9]: 2% | Population Mitochondria Different-Phenotype (%) [9]: 20% | Population Mitotic Cells (%) [9]: 46% | Population Normal (%) [9]: 81% | Population Pyknosed Nuclei (%) [9]: 37% | Population Tubulin-Different-Phenotype (%) [9]: 14% | Total Cell Count [9]: 166 | Population Apoptotic (%) [10]: 11% | Population Fragmented Nuclei (%) [10]: 7% | Population Healthy Nuclei (%) [10]: 83% | Population Hoechst High Intensity Objects (%) [10]: 2% | Population Mitochondria Different-Phenotype (%) [10]: 3% | Population Mitotic Cells (%) [10]: 88% | Population Normal (%) [10]: 97% | Population Pyknosed Nuclei (%) [10]: 8% | Population Tubulin-Different-Phenotype (%) [10]: 6% | Total Cell Count [10]: 420 | Population Apoptotic (%) [11]: 55% | Population Fragmented Nuclei (%) [11]: 14% | Population Healthy Nuclei (%) [11]: 28% | Population Hoechst High Intensity Objects (%) [11]: 18% | Population Membrane Permeable-Phenotype (%) [11]: 1% | Population Mitochondria Different-Phenotype (%) [11]: 52% | Population Mitotic Cells (%) [11]: 44% | Population Normal (%) [11]: 81% | Population Pyknosed Nuclei (%) [11]: 56% | Population Tubulin-Different-Phenotype (%) [11]: 40% | Total Cell Count [11]: 298 | Population Apoptotic (%) [12]: 7% | Population Fragmented Nuclei (%) [12]: 6% | Population Healthy Nuclei (%) [12]: 82% | Population Hoechst High Intensity Objects (%) [12]: 2% | Population Membrane Permeable-Phenotype (%) [12]: 5% | Population Mitochondria Different-Phenotype (%) [12]: 4% | Population Mitotic Cells (%) [12]: 92% | Population Normal (%) [12]: 97% | Population Pyknosed Nuclei (%) [12]: 10% | Population Tubulin-Different-Phenotype (%) [12]: 21% | Total Cell Count [12]: 633

Cn1nc(C(F)(F)F)cc1-c1cnc(N2CCc3cc(S(=O)(=O)Nc4c(F)cc(Cl)cc4F)cc(N4CCCC4=O)c32)nc1 [TP-020]
Population Apoptotic (%) [1]: 25% | Population Fragmented Nuclei (%) [1]: 10% | Population Healthy Nuclei (%) [1]: 71% | Population Hoechst High Intensity Objects (%) [1]: 10% | Population Membrane Permeable-Phenotype (%) [1]: 6% | Population Mitochondria Different-Phenotype (%) [1]: 9% | Population Mitotic Cells (%) [1]: 74% | Population Normal (%) [1]: 89% | Population Pyknosed Nuclei (%) [1]: 18% | Population Tubulin-Different-Phenotype (%) [1]: 16% | Total Cell Count [1]: 692 | Population Apoptotic (%) [2]: 16% | Population Fragmented Nuclei (%) [2]: 5% | Population Healthy Nuclei (%) [2]: 89% | Population Hoechst High Intensity Objects (%) [2]: 1% | Population Membrane Permeable-Phenotype (%) [2]: 9% | Population Mitochondria Different-Phenotype (%) [2]: 13% | Population Mitotic Cells (%) [2]: 83% | Population Normal (%) [2]: 98% | Population Pyknosed Nuclei (%) [2]: 5% | Population Tubulin-Different-Phenotype (%) [2]: 37% | Total Cell Count [2]: 1398 | Population Apoptotic (%) [3]: 17% | Population Fragmented Nuclei (%) [3]: 14% | Population Healthy Nuclei (%) [3]: 63% | Population Hoechst High Intensity Objects (%) [3]: 11% | Population Membrane Permeable-Phenotype (%) [3]: 2% | Population Mitochondria Different-Phenotype (%) [3]: 2% | Population Mitotic Cells (%) [3]: 82% | Population Normal (%) [3]: 88% | Population Pyknosed Nuclei (%) [3]: 21% | Population Tubulin-Different-Phenotype (%) [3]: 3% | Total Cell Count [3]: 565 | Population Apoptotic (%) [4]: 4% | Population Fragmented Nuclei (%) [4]: 9% | Population Healthy Nuclei (%) [4]: 86% | Population Hoechst High Intensity Objects (%) [4]: 1% | Population Mitochondria Different-Phenotype (%) [4]: 5% | Population Mitotic Cells (%) [4]: 95% | Population Normal (%) [4]: 98% | Population Pyknosed Nuclei (%) [4]: 4% | Population Tubulin-Different-Phenotype (%) [4]: 5% | Total Cell Count [4]: 1658 | Population Apoptotic (%) [5]: 21% | Population Fragmented Nuclei (%) [5]: 10% | Population Hoechst High Intensity Objects (%) [5]: 7% | Population Membrane Permeable-Phenotype (%) [5]: 12% | Population Mitochondria Different-Phenotype (%) [5]: 8% | Population Mitotic Cells (%) [5]: 78% | Population Normal (%) [5]: 92% | Population Pyknosed Nuclei (%) [5]: 8% | Population Tubulin-Different-Phenotype (%) [5]: 31% | Total Cell Count [5]: 805 | Population Apoptotic (%) [6]: 6% | Population Fragmented Nuclei (%) [6]: 12% | Population Healthy Nuclei (%) [6]: 81% | Population Hoechst High Intensity Objects (%) [6]: 1% | Population Membrane Permeable-Phenotype (%) [6]: 13% | Population Mitochondria Different-Phenotype (%) [6]: 6% | Population Mitotic Cells (%) [6]: 93% | Population Normal (%) [6]: 98% | Population Pyknosed Nuclei (%) [6]: 5% | Population Tubulin-Different-Phenotype (%) [6]: 47% | Total Cell Count [6]: 1839 | Population Apoptotic (%) [7]: 26% | Population Fragmented Nuclei (%) [7]: 11% | Population Healthy Nuclei (%) [7]: 77% | Population Hoechst High Intensity Objects (%) [7]: 5% | Population Membrane Permeable-Phenotype (%) [7]: 8% | Population Mitochondria Different-Phenotype (%) [7]: 1% | Population Mitotic Cells (%) [7]: 73% | Population Normal (%) [7]: 94% | Population Pyknosed Nuclei (%) [7]: 10% | Population Tubulin-Different-Phenotype (%) [7]: 7% | Total Cell Count [7]: 670 | Population Apoptotic (%) [8]: 3% | Population Fragmented Nuclei (%) [8]: 26% | Population Healthy Nuclei (%) [8]: 71% | Population Hoechst High Intensity Objects (%) [8]: 3% | Population Membrane Permeable-Phenotype (%) [8]: 5% | Population Mitochondria Different-Phenotype (%) [8]: 0% | Population Mitotic Cells (%) [8]: 96% | Population Normal (%) [8]: 96% | Population Pyknosed Nuclei (%) [8]: 2% | Population Tubulin-Different-Phenotype (%) [8]: 5% | Total Cell Count [8]: 2801
